{"data": "Published values of several laboratories", "target": "Serine/threonine-protein kinase 26 (STK26, Homo sapiens, UniProt Q9P289)", "note": "Each line is one published result; the experiments were not run side by side."}
{"Compound": "CN(C)C(=O)Cn1cc(-c2nc(C3(c4ccc(-c5cnc(N)nc5)cc4)CC3)no2)cn1", "test": "cell-free assay, competition with immobilised ligand", "setting": "1 µM", "quantity": "remaining binding", "value": "89%"}
{"Compound": "CN(C)c1nccc(-c2cnn3ncccc23)n1", "test": "cell-free assay", "setting": "1 µM", "quantity": "remaining signal", "value": "100%"}
{"Compound": "Nc1nc(NC2CCCCC2)sc1C(=O)c1ccccc1", "test": "enzyme activity, inhibitor", "setting": "10 µM", "quantity": "remaining activity", "value": "76%"}
{"Compound": "c1ccc(CNc2nc(N3CCOc4ccccc43)nc3c2CCCC3)cc1", "test": "target engagement in cells, inhibitor, chemoproteomics", "setting": "20 mM", "quantity": "inhibition", "value": "38.2%"}
{"Compound": "CN1CC(Oc2cnc(C#N)cc2-c2ccn3nc(NC(=O)C4CC4)cc3c2)C1", "test": "enzyme activity, inhibitor", "setting": "1 µM", "quantity": "inhibition", "value": "-9%"}
{"Compound": "COc1cc(Cl)c(C(=O)N[C@@H](CN[C@H]2CC[C@@H](N)CC2)Cc2ccc(C#N)cc2)cc1-c1ccc(CN[C@H](C)c2ccc(C)cc2)o1", "test": "enzyme activity, inhibitor", "setting": "1 µM", "quantity": "remaining activity", "value": "94%"}
{"Compound": "Cc1noc([C@H]2C[C@@H](c3ccc(C(F)(F)F)cc3)CN(C(=O)N3CCS(=O)(=O)C3)C2)n1", "test": "cell-free assay, competition with immobilised ligand", "setting": "1 µM", "quantity": "remaining binding", "value": "74%"}
{"Compound": "O=C(Nc1cnn(-c2csc(C(=O)NC3COC3)c2)c1)Nc1ccccc1Cl", "test": "enzyme activity, inhibitor", "setting": "5 µM", "quantity": "remaining activity", "value": "98.3%"}
{"Compound": "NS(=O)(=O)c1cc(NC(=O)Cc2ccccc2)ccc1Oc1cccc(Cl)c1", "test": "cell-free assay, competition with immobilised ligand", "setting": "1 µM", "quantity": "remaining binding", "value": "99%"}
{"Compound": "O=C1Nc2ccc(Cl)cc2C1=Cc1cc(Cl)c(O)c(Cl)c1", "test": "cell-free assay", "setting": "0.5 µM", "quantity": "remaining signal", "value": "101%"}
{"Compound": "C[C@H](c1ccc(F)cc1)N(Cc1cccc(C(=O)O)c1)C(=O)c1cnc2ccccc2c1", "test": "cell-free assay, competition with immobilised ligand", "setting": "1 µM", "quantity": "remaining binding", "value": "79%"}
{"Compound": "Oc1cccc(-c2nc(N3CCOCC3)c3oc4ncccc4c3n2)c1", "test": "enzyme activity, inhibitor", "setting": "10 µM", "quantity": "remaining activity", "value": "114%"}
{"Compound": "CNC(=O)c1ccc(Nc2ncc(C(F)(F)F)c(NCc3nccnc3N(C)S(C)(=O)=O)n2)cc1", "test": "cell-free assay, competition with immobilised ligand", "setting": "0.1 µM", "quantity": "remaining binding", "value": "95%"}
{"Compound": "CN(C)C1CCN(CC#Cc2nn(C3CCCC3)c3nc(NCc4ccccc4)ncc23)C1 (stereo not shown)", "test": "enzyme activity, inhibitor, FRET", "setting": "1 µM", "quantity": "inhibition", "value": "20%"}
{"Compound": "CCN1CCC2(CC1)NC(=O)c1c(c3ccc(Cl)c(Cl)c3n1C)C2C#N (racemic)", "test": "thermal stability, DSF", "setting": "10 µM", "quantity": "ΔTm", "value": "-0.2 °C"}
{"Compound": "N[C@H]1CCN(c2nccc(-c3cnn4ncccc34)n2)C1", "test": "cell-free assay", "setting": "1 µM", "quantity": "remaining signal", "value": "71%"}
{"Compound": "COc1cc(-c2cc(-c3ccc(N4CCNCC4)cc3)cnc2N)cc(OC)c1OC", "test": "enzyme activity, inhibitor", "setting": "0.1 µM", "quantity": "inhibition", "value": "0%"}
{"Compound": "Cn1c2c(Cl)c(Cl)ccc2c2cc(N)[nH]c(=O)c21", "test": "thermal stability, DSF", "setting": "10 µM", "quantity": "ΔTm", "value": "1.5 °C"}
{"Compound": "CC(=O)N1CCC(c2ccc(C(=O)NC(=N)N)cc2C(F)(F)F)CC1", "test": "cell-free assay, competition with immobilised ligand", "setting": "1 µM", "quantity": "remaining binding", "value": "97%"}
{"Compound": "COc1cc2ncnc(Nc3ccc(Oc4ccccc4)cc3C)c2cc1OC", "test": "enzyme activity, inhibitor", "setting": "1 µM", "quantity": "inhibition", "value": "-2%"}
{"Compound": "O=C(Nc1ccc(Oc2ccc(F)cc2)cc1)N1CCc2ncccc2[C@H]1c1ccc(F)cc1", "test": "cell-free assay, competition with immobilised ligand", "setting": "1 µM", "quantity": "remaining binding", "value": "100%"}
{"Compound": "CN(CCCC(F)(F)F)c1nccc(-c2cnn3ncccc23)n1", "test": "cell-free assay", "setting": "1 µM", "quantity": "remaining signal", "value": "100%"}
